From ChEMBL document CHEMBL3352048, “Development of 2-(4-oxoquinazolin-3(4H)-yl)acetamide derivatives as novel enoyl-acyl carrier protein reductase (InhA) inhibitors for the treatment of tuberculosis” (Eur J Med Chem, 2014)
Values after ≈ are worked out from the molar mass of the structure shown.

Assays:
[1] = Cytotoxicity against mouse RAW264.7 cells at 50 uM after 72 hrs by MTT assay; type: cell-based; conditions: read-out: INH
Outline: (§1)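 RAW 264.7 mouse leukemic monocyte macrophages were exposed to compound for 72 h, tested at concentrations up to 100 µM. Viability was read as MTT conversion to formazan (CellTiter 96 non-radioactive proliferation assay). Results are reported as percentage inhibition.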

[2] = tested on: Mycobacterium tuberculosis; test: Antimycobacterial activity against Mycobacterium tuberculosis H37Rv ATCC 27294 after 28 days by two-fold serial dilution assay in presence of […] piperine efflux pump inhibitor; type: functional; conditions: H37Rv ATCC 27294, 672 h
[3] = tested on: Mycobacterium tuberculosis; test: Antimycobacterial activity against Mycobacterium tuberculosis H37Rv ATCC 27294 after 28 days by two-fold serial dilution assay; type: functional; conditions: H37Rv ATCC 27294, 672 h
Outline: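 Agar dilution test against M. tuberculosis H37Rv (ATCC27294). Drug concentrations ran from 50 µg/mL to 0.78 µg/mL, tested in duplicate. MIC was taken as the minimum concentration inhibiting growth.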

[4] = biological target: T1, Enoyl-[acyl-carrier-protein] reductase [NADH] (Mycobacterium tuberculosis) (UniProt P9WGR1); test: Inhibition of Mycobacterium tuberculosis recombinant InhA expressed in Escherichia coli BL21 (DE3) using 2-trans-decenoyl substrate at 10 uM by spectrophotometry
T1 sequence (whole entry): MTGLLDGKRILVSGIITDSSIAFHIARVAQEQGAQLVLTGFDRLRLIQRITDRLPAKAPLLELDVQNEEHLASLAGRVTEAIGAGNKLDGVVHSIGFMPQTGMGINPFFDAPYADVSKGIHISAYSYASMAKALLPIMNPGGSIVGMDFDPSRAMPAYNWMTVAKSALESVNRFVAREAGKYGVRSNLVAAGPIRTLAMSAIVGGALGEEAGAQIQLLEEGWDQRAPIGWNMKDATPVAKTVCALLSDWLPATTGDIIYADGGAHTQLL
Outline: (§2)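 Recombinant M. tuberculosis InhA was expressed in E. coli and purified. Inhibition was screened as percent inhibition at 10 µM. IC50 values came from dose-response curves of log concentration versus % inhibition.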

[5] = Cytotoxicity against mouse RAW264.7 cells at 100 uM after 72 hrs by MTT assay; type: cell-based; conditions: read-out: INH; outline: as §1
[6] = biological target: T2, Enoyl-[acyl-carrier-protein] reductase [NADH] (Mycobacterium tuberculosis, UniProt P9WGR1); test: Inhibition of Mycobacterium tuberculosis recombinant InhA expressed in Escherichia coli BL21 (DE3) using 2-trans-decenoyl substrate by spectrophotometry; outline: as §2
T2 sequence (P9WGR1 whole entry): T1 sequence (whole entry)

Row | Structure (SMILES) | cytotoxicity at 72 h, 50 µM [1] [%] | MIC [2] [µM] | MIC [3] [µM] | inhibition [4] [%] | cytotoxicity at 72 h, 100 µM [5] [%] | IC50 [6] [µM]
1 | O=C(Cn1cnc2ccc(Cl)cc2c1=O)NCc1nc2ccc([N+](=O)[O-])cc2s1 | 15.8 | 30.1 | 30.1 (≈ 12.9 µg/mL) | 45.6 | 62.8 | 
2 | Cc1nc2ccc(Cl)cc2c(=O)n1CC(=O)Nc1ccccc1 | 19.9 | 2.38 | 4.76 (≈ 1.56 µg/mL) | 88.1 | 28.7 | 3.12
3 | Cc1cccc(NC(=O)Cn2cnc3ccccc3c2=O)c1 |  |  |  | 14.5 |  | 
4 | CC[C@@H](CO)NCCN[C@@H](CC)CO [ETHAMBUTOL] |  |  | 7.64 (≈ 1.56 µg/mL) |  |  | 
5 | Cc1nc2ccc(Cl)cc2c(=O)n1CC(=O)NCc1cccs1 | 47.5 | 4.48 | 18 (≈ 6.25 µg/mL) | 70.2 | 51.7 | 6.76
6 | CC1COc2c(N3CCN(C)CC3)c(F)cc3c(=O)c(C(=O)O)cn1c23 (stereo not drawn) [OFLOXACIN] |  |  | 2.16 (≈ 0.781 µg/mL) |  |  | 
7 | Cc1nc2ccccc2c(=O)n1CC(=O)NCc1nc2ccc([N+](=O)[O-])cc2s1 | 34 |  | > 63.2 | 64 | 37.4 | 6.16
8 | Cc1nc2ccc(Cl)cc2c(=O)n1CC(=O)NCc1ccco1 | 3.36 | 1.17 | 4.7 (≈ 1.56 µg/mL) | 78.1 | 5.37 | 4.52
9 | O=C(Cn1cnc2ccccc2c1=O)Nc1ccccc1 | 21.2 | 5.58 | 11.2 (≈ 3.12 µg/mL) | 52.1 | 31.1 | 
10 | O=C(Cn1cnc2ccc(Cl)cc2c1=O)NCc1ccco1 | 30.7 | 4.91 | 4.91 (≈ 1.56 µg/mL) | 82.4 | 42.5 | 3.12
11 | Cc1nc2ccccc2c(=O)n1CC(=O)Nc1ccccc1 | 11.2 | 5.31 | 10.7 (≈ 3.12 µg/mL) | 60.1 | 29.7 | 8.92
12 | NNC(=O)c1ccncc1 [ISONIAZID] |  |  | 0.72 (≈ 0.0987 µg/mL) |  |  | 
13 | O=C(Cn1cnc2ccccc2c1=O)Nc1cc(C(F)(F)F)ccc1Cl | 10.1 | 2.04 | 8.18 (≈ 3.12 µg/mL) | 58.1 | 35.6 | 8.16
14 | O=C(Cn1cnc2ccccc2c1=O)NCc1cccs1 | 4.38 | 1.3 | 5.21 (≈ 1.56 µg/mL) | 33.7 | 41.4 | 
15 | O=C(Cn1cnc2ccccc2c1=O)NCc1ccco1 | 1.96 | 2.75 | 5.5 (≈ 1.56 µg/mL) | 46.1 | 13.7 | 
16 | Cc1nc2ccc(Cl)cc2c(=O)n1CC(=O)NCc1nc2ccc([N+](=O)[O-])cc2s1 | 28.4 |  | 58.2 (≈ 25.8 µg/mL) | 54.1 | 33.7 | 
17 | O=C(Cn1cnc2ccccc2c1=O)NCc1nc2ccc([N+](=O)[O-])cc2s1 | 13.1 | 1.02 | 4.09 (≈ 1.62 µg/mL) | 72.2 | 50.5 | 5.12
18 | O=C(Cn1cnc2ccc(Cl)cc2c1=O)NCc1cccs1 | 32.4 | 2.33 | 9.36 (≈ 3.12 µg/mL) | 68.9 | 45.2 | 7.12
19 | Cc1nc2ccccc2c(=O)n1CC(=O)NCc1cccs1 | 35.6 | 4.97 | 9.97 (≈ 3.12 µg/mL) | 68.2 | 38.6 | 6.01
20 | O=C(Cn1cnc2ccccc2c1=O)Nc1cc(Cl)ccc1Cl |  |  |  | 16.3 |  | 
21 | O=C(Cn1cnc2ccc(Cl)cc2c1=O)Nc1cc(C(F)(F)F)ccc1Cl | 48.9 | 1.87 | 3.74 (≈ 1.56 µg/mL) | 80.1 | 53.6 | 4.56
22 | Cc1nc2ccccc2c(=O)n1CC(=O)NCc1ccco1 | 25.5 | 42 | 84.1 (≈ 25 µg/mL) | 70.1 | 41.5 | 6.86
23 | CO[C@H]1/C=C/O[C@@]2(C)Oc3c(C)c(O)c4c(O)c(c(/C=N/N5CCN(C)CC5)c(O)c4c3C2=O)NC(=O)/C(C)=C\C=C\[C@H](C)[C@H](O)[C@@H](C)[C@@H](O)[C@@H](C)[C@H](OC(C)=O)[C@@H]1C [RIFAMPIN] |  |  | 0.15 (≈ 0.123 µg/mL) |  |  | 
24 | O=C(Cn1cnc2ccccc2c1=O)Nc1nccs1 |  |  |  | 31 |  | 
25 | O=C(Cn1cnc2ccc(Cl)cc2c1=O)Nc1ccccc1 | 3.51 | 1.24 | 4.97 (≈ 1.56 µg/mL) | 58.3 | 53 | 7.78
